Vif inh: HIV Vif inhibition. HEK293T cells, Vif self-association by quenched fluorescence, imaging, 24 h. inhibition, % at 7.49 µM. actives 0.35% (n = 340,000). AID 602346; in the data active = inhibition above about 50%, passing the limit was not always enough; inconclusive = no clear call, values can overlap the other calls; inactive = below about 31%
SR-BI HDL uptake: inhibitors of mouse SR-BI mediated HDL lipid uptake; ldlA[mSR-BI] CHO cells, DiI-HDL uptake fluorescence, 3 h; inhibition, % at 12.5 µM; actives 0.96% (n = 320,000);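 active = mean replicate inhibition of at least 70% and a set share of replicates each scoring 70 or more; inconclusive = meets just one of the two criteria; inactive = fails both criteria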;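 note: 0% = median of neutral control wells and 100% = median of positive control wells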
Target sequence (Q61009 whole entry, looked up): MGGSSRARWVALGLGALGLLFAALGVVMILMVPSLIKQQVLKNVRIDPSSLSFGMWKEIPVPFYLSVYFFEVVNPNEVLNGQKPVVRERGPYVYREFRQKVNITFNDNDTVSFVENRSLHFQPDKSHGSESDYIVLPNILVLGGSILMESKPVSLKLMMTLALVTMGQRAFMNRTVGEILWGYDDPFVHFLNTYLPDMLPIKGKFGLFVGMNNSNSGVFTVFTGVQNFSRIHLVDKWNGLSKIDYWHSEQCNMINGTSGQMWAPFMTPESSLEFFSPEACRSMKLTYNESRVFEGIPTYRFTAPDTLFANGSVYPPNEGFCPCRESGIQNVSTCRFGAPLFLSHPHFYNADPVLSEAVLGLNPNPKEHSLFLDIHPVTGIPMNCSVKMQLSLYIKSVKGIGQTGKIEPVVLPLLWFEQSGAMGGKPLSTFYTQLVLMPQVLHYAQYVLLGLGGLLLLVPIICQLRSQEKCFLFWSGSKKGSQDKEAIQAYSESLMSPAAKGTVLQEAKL
C2C12 statin: protects C2C12 myotubes from simvastatin toxicity; ATP luminescence, 48 h; scaled: DMSO 0, geranylgeraniol control 100; rescue of ATP level, % at 7.49 µM; actives 0.78% (n = 330,000);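 active = mean ATP rescue above about 67%, or every replicate alone reaching that limit, limit read from the data, passing the limit was not always enough; inconclusive = no clear call, values can overlap the other calls; inactive = mean under the limit and some replicate under it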;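 note: myotubes were challenged with 10 µM simvastatin during compound exposure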
SR-BI DiI-HDL act: activators of SR-BI mediated HDL lipid uptake; CHO ldlA[mSR-BI] cells, DiI-HDL uptake fluorescence, 3 h; 100 = double the neutral-control signal; activation, % at 12.5 µM; actives 0.096% (n = 320,000);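 active = mean replicate activation of at least 60% and every replicate at or above 60%; inconclusive = mean or all-replicate condition met, but not both; inactive = mean below 60% and not all replicates reaching 60%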;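 note: 0% = median plate neutral-control signal and 100% = twice that signal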
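Material: SR-BI-overexpressing, LDLR-lacking CHO cells | Dosing: Single compound concentration, delivered by pin transfer | Probe or stimulus: Labelled HDL, 10 µg/mL | Signal: Bottom-read cell fluorescence after medium removal, ex 550/em 595 nm | Schedule: 3 h, 37 °C | Evaluation: HDL uptake via cellular fluorescence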
An asterisk follows results filed as active; ? = inconclusive; . = not tested or not shown; + = active, no number. A selection: hits, their analogues and other compounds. The true share with any hit is near 1.7%.

SMILES	Vif inh	SR-BI HDL uptake	C2C12 statin	SR-BI DiI-HDL act
COc1cc(C2=NOC(C(=O)NCc3ccc(F)cc3)C2)cc(OC)c1OC (configuration not stated)	60*	-14	-99	14
Cn1c(C(=O)N2CCN(Cc3ccc4c(c3)OCO4)CC2)cc2sccc21	-7	-18	-3	18
C[C@@H](O)C#Cc1ccc([C@@H]2[C@@H](CO)N3CCCCN(CC4CC4)C[C@H]23)cc1	.	.	25	.
CNC[C@H]1Oc2c(NS(=O)(=O)c3cccs3)cccc2C(=O)N([C@@H](C)CO)C[C@@H]1C	.	.	17	.
Cc1cc(C)c(S(=O)(=O)N2CCN(C(=O)c3c(C)nn(-c4ccccc4)c3Cl)CC2)c(C)c1	5	78*	5	-78
COc1cc(/C=C/C(=O)OCC(=O)Nc2cc(S(=O)(=O)N3CCOCC3)ccc2Cl)cc(OC)c1OC	0	43	109*	-43
COc1ccc2[nH]c3c4c(ccc3c2c1)C(=O)C=CC4=O	52*	7	-348	-7
CCNC(=O)C[C@@H]1CC[C@H]2[C@@H](COc3ccc(NS(=O)(=O)c4ccccc4C)cc3C(=O)N2C)O1	.	.	-3	.
CC(=O)NC[C@H]1[C@H](c2ccc(-c3ccccc3)cc2)[C@H](CO)N1C(=O)C1CCC1	.	.	17	.
COc1ccc(OCC(O)CN2CCC(CN3C(=O)c4cccc5cccc(c45)C3=O)CC2)cc1 (configuration not stated)	-1	77*	.	-77
C[C@@H]1CN([C@H](C)CO)C(=O)c2cccc(NS(=O)(=O)c3cccs3)c2O[C@H]1CN(C)Cc1ccc(Cl)c(Cl)c1	.	.	0	.
C[C@@H]1CN([C@H](C)CO)C(=O)c2cccc(NC(=O)c3nc4ccccc4s3)c2O[C@@H]1CN(C)Cc1ccccc1	.	.	23	.
COc1ccc(C(=O)Nc2cc(OC)c(NC(=O)Nc3ccccc3)cc2OC)cc1	73*	.	-21	.
COc1ccc(OC)c(NC(=O)Nc2cccc3ccccc23)c1	0	67	-30	-67
COC(=O)c1cc(OC)c(OC)cc1NC(=O)c1cccc(C)c1	-6	81*	-6	-81
NCC[C@H]1CC[C@H](NC(=O)Nc2ccc(F)cc2)[C@@H](CO)O1	.	.	7	.
C/C(=N\NC(N)=S)C1C2C3CC4C5CC(C42)C1C53 (configuration not stated)	-4	83*	-11	-83
Oc1[nH]c(=S)sc1/C=C1\C(c2ccccc2)=Nc2ccccc21	69*	44	.	-44
CC(/C=C/c1ccccc1)=N/NC(=O)c1cnccn1	7	-21	-11	21
Cc1ccc(C2(c3noc(CN(C)Cc4cnn(C)c4)n3)CCCC2)cc1	3	-122	1	122*
Nc1ccn(CC(=O)NCc2ccccc2)c(=O)n1	1	-19	-5	19
C/C(=N\NC(=O)c1ccccc1)c1c(C)[nH]n(-c2ccccc2)c1=O	3	126*	7	-126
CCCCC(=O)Nc1nc(C)c(-c2csc(Nc3ccccc3OC)n2)s1	14	60	-79	-60
CC(=O)c1ccc(-c2ccc(C(=O)Nc3nc(-c4ccccn4)cs3)o2)cc1	12	81*	-46	-81
COc1cc(OC)cc(-c2sc3ccc(OC)cc3c2C#CCCO)c1	3	76*	7	-76
SMILES	Vif inh	SR-BI HDL uptake	C2C12 statin	SR-BI DiI-HDL act
O=C(N/N=C/c1c[nH]c2ccccc12)c1cc(-c2cccc3ccccc23)n[nH]1	-11	57	.	-57
COC(=O)c1scc(C)c1NC(=O)c1ccc(Cl)cc1	-2	2	12	-2
Cc1ccc(O)c(NC(=O)c2cc(-c3ccc(F)cc3)on2)c1	4	-1	27	1
C[C@@H]1CN([C@@H](C)CO)C(=O)Cc2cc(NS(=O)(=O)c3ccc(F)cc3)ccc2O[C@H]1CN(C)Cc1ccc(Oc2ccccc2)cc1	.	.	99*	.
COc1cc(/C=C2/C(=O)N=C(N)N2C)cc(OC)c1OC	-20	1	.	-1
Nc1c(C(=O)O)cnc2nc(N3CCOCC3)nn12	-1	-4	.	4
COc1ccc(CC(=O)N2CCc3ccccc3C2)cc1	0	1	-5	-1
CCc1ccc(NC(=O)NNC(=O)c2cc3ccccc3cc2O)cc1	-5	38	.	-38
CCN1[C@@H]2c3ccc(C4=CCCCC4)c(=O)n3C[C@H]1[C@H](CO)[C@H]2C(=O)N1CCc2ccccc2C1	.	.	-42	.
COc1ccccc1CNC(=O)C[C@H]1C[C@H]2c3cc(N(C)C)ccc3O[C@H]2[C@@H](CO)O1	.	.	2	.
CCOC(=O)/C=C/C(=O)Nc1cc(S(=O)(=O)Nc2ccc(OC)cc2)ccc1N1CCOCC1	100*	-17	4	17
COc1cc(-c2ccccc2)nc2ccccc12	-5	-1	95*	1
CCOC(=O)C1=C(CN2CCN(C(=O)c3ccco3)CC2)NC(=O)NC1c1ccc(Cl)cc1 (configuration not stated)	-9	69	6	-69
Fc1ccc(-c2cc3nc(-c4ccccc4)cc(N4CCOCC4)n3n2)cc1	-4	73*	-11	-73
COc1ccc(O)c(/C=N/Nc2nc(Nc3ccccc3)nc(-n3nc(C)cc3C)n2)c1	9	22	.	-22
O=C1OCCN1S(=O)(=O)Nc1ccccc1	-14	-2	11	2
COc1cccc(-c2nn(C)c3sc(C(=O)Nc4ccc5c(c4)OCCO5)cc23)c1	.	86*	-84	-86
COc1ccc2nc(C)cc(NCc3ccc(F)cc3)c2c1	91*	1	.	-1
COC(=O)C[C@@H]1C[C@@H]2c3cc(NC(=O)Nc4ccccc4F)ccc3O[C@@H]2[C@@H](CO)O1	.	.	-36	.
O=C(NCc1ccccc1)c1ccc(C2SCC(=O)N2Cc2ccccc2)cc1 (configuration not stated)	-5	43	79*	-43
COCC(=O)Nc1nc(-c2ccc(C)cc2)c(C)s1	-12	19	123*	-19
COCC(=O)Nc1ccc2c(c1)C(=O)N(C)C[C@H](OC)[C@@H](C)CN(Cc1cncnc1)[C@@H](C)CO2	.	.	-10	.
C[C@@H]1CN([C@H](C)CO)S(=O)(=O)c2ccc(C3=CCCCC3)cc2O[C@H]1CN(C)C(=O)C1CCOCC1	.	.	-13	.
O=C(CCc1ccccc1)Nc1ccc(N2CCOCC2)c(Cl)c1	-4	.	113*	.
